# Compounds with a hit are over-represented: about 2.7% of the library has one in this group of screens.
# 14-3-3 Bad inh: disrupts binding of bovine 14-3-3 zeta to phospho-Bad peptide | inhibition, % at 21.7 µM | AID 781 | 220,000 compounds, 0.71% hits | P63103 | TR-FRET 14-3-3zeta/Dy647-pBad peptide displacement, 1 h;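 active = inhibition above about 70%, limit read from the data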
# Hck Nef HTS: inhibitors of human Hck kinase activated by Nef | P08631 | Recombinant Hck-YEEI plus Nef, Z-Lyte FRET kinase assay | 220,000 compounds, 0.68% hits | inhibition, % at 20 µM;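 active = Hck-Nef kinase inhibition above about 50%, limit read from the data; inactive = inhibition below that limit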
# MDM2 E3 inh: blocks human Mdm2 ubiquitin ligase activity | signal enhancement, % at 5 µM | cell-based MDM2 ubiquitination luciferase reporter, 2 h; 0 = plate control, 100 = twice control, blank-subtracted | AID 1230 | Q00987 | 210,000 compounds, 0.11% hits;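 active = signal enhancement of 30% or more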;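 note: luminescence tracks abundance of the self-degrading MDM2-luciferase fusion protein; higher signal means inhibition of MDM2 E3 ligase activity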
#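 Timing – 2 h compound exposure at 37 °C · Assay system – mammalian cells stably expressing self-ubiquitinating, self-degrading MDM2 E3–luciferase fusion · Amount – 2000 cells seeded into each well · Measure – % luminescence enhancement versus blank-corrected plate control mean · Measured by – SteadyLite luminescence, 15 min reagent step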
# TbHK1 inh: blocks Trypanosoma brucei hexokinase 1 activity | recombinant TbHK1, G6PDH-coupled NADH A340 | inhibition, % at 10 µM | 220,000 compounds, 0.11% hits | AID 1430;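 active = inhibition of 50% or more in the single-dose primary screen; inactive = inhibition below 50%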
# Wee1 stabilizer: blocks degradation of human Wee1 kinase; P30291; HeLa Luc-Wee1K328M stability, luciferase luminescence; 100% = proteasome inhibitor MG132 effect; reporter increase, % at 5 µM; 220,000 compounds, 1.2% hits; AID 1321;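 active = activation above the mean of all tested compounds plus 3 SD, set per screening run, cut at about 8.8% in these data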;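 note: cells exposed to compound for 20 h before luminescence read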
# Target sequence (P30291 whole entry K328M): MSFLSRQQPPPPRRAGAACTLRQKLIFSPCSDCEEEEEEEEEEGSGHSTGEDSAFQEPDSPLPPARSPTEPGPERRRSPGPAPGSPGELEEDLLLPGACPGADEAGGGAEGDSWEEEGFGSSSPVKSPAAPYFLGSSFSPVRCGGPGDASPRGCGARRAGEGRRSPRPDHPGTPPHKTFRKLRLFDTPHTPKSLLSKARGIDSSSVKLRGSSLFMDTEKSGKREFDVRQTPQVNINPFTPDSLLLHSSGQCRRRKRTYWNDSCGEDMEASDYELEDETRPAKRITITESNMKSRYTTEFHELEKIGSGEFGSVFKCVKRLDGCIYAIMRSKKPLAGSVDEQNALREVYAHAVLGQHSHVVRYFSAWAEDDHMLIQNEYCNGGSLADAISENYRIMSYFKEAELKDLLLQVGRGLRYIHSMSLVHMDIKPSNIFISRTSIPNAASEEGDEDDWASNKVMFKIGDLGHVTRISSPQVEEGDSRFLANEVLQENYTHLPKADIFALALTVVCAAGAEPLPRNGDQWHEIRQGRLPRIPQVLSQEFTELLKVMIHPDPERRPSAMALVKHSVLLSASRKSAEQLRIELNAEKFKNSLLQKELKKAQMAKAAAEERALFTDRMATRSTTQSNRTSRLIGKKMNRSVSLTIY
# Numbers stand for hits; – = inactive; · = not tested or not shown; + = active, no number; [ ] = remark or other dose.
SMILES,14-3-3 Bad inh,Hck Nef HTS,MDM2 E3 inh,TbHK1 inh,Wee1 stabilizer
COc1cc(/C=N/NC(=O)c2cccc([N+](=O)[O-])c2)ccc1OCc1ccccc1,–,–,–,–,–
O=C(CNC(=O)c1ccc2ccccc2c1)OCC(=O)N1CCN(S(=O)(=O)c2ccc3ccccc3c2)CC1,–,–,–,–,–
Cc1cc(C)cc(N2CC(O)=C(c3nc4ccccc4c(=O)[nH]3)C2=N)c1,77,–,–,–,–
CCc1nnc(NC(=O)CSc2nnc(CSc3nc(C)cc(C)n3)o2)s1,·,–,·,–,–
COCn1c(-c2ccc(OC)cc2)nc2ccccc21,–,–,–,–,9.2
Cc1cccc(-n2c(=O)c(C#N)cc3c(=O)n4ccccc4nc32)c1,–,199,–,–,–
CC(C)NC(=O)c1ccc(CS(=O)(=O)c2ccc(Br)cc2)o1,–,–,–,–,–
CSc1nsc(/C=C/Nc2ccc(Cl)cc2)c1C#N,–,–,–,–,–
Cc1c(-c2nc(N)nc(Nc3ccccc3)n2)oc2ccccc12,–,–,–,–,10.0
Cc1sc2ncn(/N=C/c3ccco3)c(=O)c2c1C,–,–,·,–,–
CC(=O)Nc1sc(-c2ccc(Cl)cc2)nc1-c1ccccc1,–,–,–,–,–
COc1ccc(OCC(=O)Nc2ccc3c(c2)nc(CCN2CCOCC2)n3C)cc1,–,–,–,–,9.1
Nc1ccccc1-c1nc2ccccc2s1,73,–,–,–,–
Cc1ccc(Nc2ncnc3c2oc2ccccc23)cc1,71.6,–,–,–,–
Nc1nc(NC(=O)c2cccs2)nn1-c1ccccc1,82,–,–,–,–
Cc1cc(-n2c(=O)c(C#N)cc3c(=O)n4cccc(C)c4nc32)no1,–,190,–,–,–
CC(CCc1ccccc1)NCC#N (stereo not given),–,–,–,–,–
O=C(Oc1ccc2ccc(=O)oc2c1)c1cccs1,–,56.1,–,–,–
COc1ccc(CNC(=O)C(=O)NCCCn2ccnc2)cc1,–,–,–,–,–
COC(=O)c1cc2c(=O)n3ccccc3nc2n(C(C)C)c1=N,·,+,·,–,–
CCOC(=O)C1(C)/C(=N/Nc2ccccc2Cl)C(=O)C(=O)N1c1ccccc1 (stereo not given),–,–,–,–,–
CCOC(=O)c1ccccc1NC(=O)C(C)Oc1ccccc1 (stereo not given),–,–,–,–,9.7
O=C(CSC1=NNC(c2ccccn2)S1)Nc1ccc(C(F)(F)F)cc1 (stereo not given),–,–,37,–,–
c1ccc(N2CCN(C3CCSC3)CC2)cc1 (stereo not given),71,–,–,–,–
Cc1ccc(Cn2cccc(-c3nc4ccccc4s3)c2=O)cc1,–,123.3,–,–,–
SMILES,14-3-3 Bad inh,Hck Nef HTS,MDM2 E3 inh,TbHK1 inh,Wee1 stabilizer
COCCn1c(=S)[nH]c2cc(C(=O)N3CCc4ccccc43)ccc2c1=O,–,–,–,–,11
O=S(=O)(c1ccccc1S(=O)(=O)N1CCCCC1)N1CCCCC1,–,–,–,–,9.1
Cc1[nH]c2ccccc2c1/C=N/Nc1nncn1N,–,–,–,–,–
CC1(C)Cc2ccccc2C(=NCCCC(=O)O)N1,–,–,–,–,–
COc1ccc2cc(CCNC(=O)c3cccs3)c(=O)[nH]c2c1,–,–,·,–,9.5
COc1ccc(/C=N/c2c(-c3ccco3)nc3ccccn23)cc1OC,–,–,–,–,9.0
Nc1nc(COc2ccccc2)cs1,–,–,–,–,–
C/C(CC(=O)Nc1cccnc1)=N\NC(=O)C(C)Oc1ccc(Cl)cc1Cl (stereo not given),–,–,–,–,–
Cc1ncsc1C(=O)N1N=C2/C(=C/c3ccc(N4CCOCC4)cc3)CCCC2C1c1ccc(N2CCOCC2)cc1 (stereo not given),–,–,–,–,9.0
O=C(NCC1OCCc2ccccc21)c1cc(COc2c(F)cccc2F)on1 (stereo not given),–,–,–,–,–
Cc1nc2cc(Nc3ccncc3)ccc2s1,–,–,–,–,–
CCCC(C)C(=O)Nc1ccccc1C(=O)OCC (stereo not given),–,–,–,–,–
CC1CC(C)CN(Cc2nc3c(c(=O)n(C)c(=O)n3C)n2CCN2CCOCC2)C1 (stereo not given),–,–,–,–,–
N#CC[n+]1cc(-c2ccc(Cl)cc2)n2c1CCC2,–,–,–,–,8.9
CCc1ccc(/C=C(/C#N)C(N)=S)s1,–,–,–,–,–
O=C(/C=C/c1ccc(O)c(O)c1)O[C@H](Cc1ccc(O)c(O)c1)C(=O)O,–,52,–,–,·
CCn1nccc1C(=O)NC1=C(C#N)CCC1,–,–,–,–,–
COc1ccc2nc(NC(=O)c3cccs3)sc2c1,–,–,–,–,9.5
Cc1cccn2c(CNCCSc3nccn3C)c(C(=O)N3CCCCC3)nc12,–,–,–,–,8.9
Cc1cccn2c(CNCCCn3ncc4ccccc43)c(C(=O)N3CCCCC3)nc12,–,–,–,–,10.4
CC(N=C1NC(C)(C)Cc2ccccc21)C(=O)O (stereo not given),91,–,–,–,–
COC(=O)C1=C(N)Oc2cc(C)[nH]c(=O)c2C1c1ccccc1OC (stereo not given),–,–,–,–,–
CCn1c(CNC(=O)Cc2ccc(OC)cc2)nnc1SCC(=O)Nc1ccc(C(=O)O)cc1,–,–,–,–,–
COc1cc2ncnc(NCc3ccccc3)c2cc1OC,–,–,–,–,–
CC1(C)CC(=O)N(c2ccccc2)C1(C)O (stereo not given),–,–,–,–,–
N#Cc1ccsc1NC(=O)CN1CCN(S(=O)(=O)c2ccccc2C(F)(F)F)CC1,–,–,–,–,–
O=C(CSc1nc(-c2ccccc2)nc2c1Cc1ccccc1O2)Nc1ccc(C(=O)O)cc1,94,–,–,–,–
Cn1nc(-c2ccc(OCC(=O)NCC3CCCO3)cc2)c2ccccc2c1=O (stereo not given),–,–,–,–,9.6
Cc1cccc(OCCNc2cc(N3CCN(CCO)CC3)ccc2[N+](=O)[O-])c1,–,–,–,–,–
COC(=O)C1=CN(C)C=C(C(=O)OC)C1c1ccc(O)c(OC)c1,–,–,–,–,–
